These results are taken from ChEMBL document CHEMBL1137097, “Discovery of potent and orally bioavailable N,N'-diarylurea antagonists for the CXCR2 chemokine receptor” (Bioorg Med Chem Lett, 2004).

In general, bioavailability refers to the share of a dose that reaches the circulation, judged against a reference dose that is usually intravenous. Higher therefore signals good availability. For orientation: IC50 means the concentration that inhibits the measured activity by half. High values mean lower potency, low ones higher potency. Broadly, the pKa is the negative logarithm of the acid dissociation constant. A high value points to a weaker acid or stronger base. The clearance is a measure of how efficiently the substance is removed, as volume per time. A low value points to inefficient removal.

Structures are written as SMILES.

Data set [1] in a line: Oral bioavailability in rat. The class given is ADME, organism-based. As to conditions: in vivo. The method in brief:
(§1)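 Male Sprague–Dawley rats, n=3 per study, in an iv/po crossover design. Dosed in aqueous solution with 1% DMSO and up to 20% hydroxypropyl-beta-cyclodextrin, 4 and 8 µmol/kg for iv and po. Lateral tail vein blood sampling. Plasma drug measured by LC/MS/MS, lower limit of quantification >10ng/mL.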

Data set [2] addresses T1, C-X-C chemokine receptor type 2 (Homo sapiens, UniProt P25025).
T1 sequence (P25025 whole entry): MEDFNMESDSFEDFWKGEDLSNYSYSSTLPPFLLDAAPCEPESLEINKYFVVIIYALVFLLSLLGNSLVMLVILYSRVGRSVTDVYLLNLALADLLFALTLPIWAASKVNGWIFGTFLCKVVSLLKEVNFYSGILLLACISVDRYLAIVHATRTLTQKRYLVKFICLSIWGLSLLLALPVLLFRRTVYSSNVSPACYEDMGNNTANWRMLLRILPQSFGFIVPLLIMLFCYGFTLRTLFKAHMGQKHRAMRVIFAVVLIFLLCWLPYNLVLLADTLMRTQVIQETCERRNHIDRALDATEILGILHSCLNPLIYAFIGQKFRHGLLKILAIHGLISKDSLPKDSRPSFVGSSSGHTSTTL
The data set can be described thus: Concentration required to inhibit [125I]IL-8 binding towards C-X-C chemokine receptor type 2 of human expressed in CHO cells. The format is cell-based. The gist of the method:
(§2)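 SPA binding on membranes from CHO cell lines expressing CXCR1 or CXCR2. Competition against radiolabeled human recombinant [125I]-IL-8 at 0.23nM. Values are the mean of three individual experiments.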

Data set [3] is described as follows: pKa value was determined. The format is physicochemical. The gist of the method:
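pKa calculated in silico, not measured experimentally.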

The target in data set [4] is T2, C-X-C chemokine receptor type 1 (Homo sapiens, UniProt P25024).
T2 sequence (P25024 whole entry): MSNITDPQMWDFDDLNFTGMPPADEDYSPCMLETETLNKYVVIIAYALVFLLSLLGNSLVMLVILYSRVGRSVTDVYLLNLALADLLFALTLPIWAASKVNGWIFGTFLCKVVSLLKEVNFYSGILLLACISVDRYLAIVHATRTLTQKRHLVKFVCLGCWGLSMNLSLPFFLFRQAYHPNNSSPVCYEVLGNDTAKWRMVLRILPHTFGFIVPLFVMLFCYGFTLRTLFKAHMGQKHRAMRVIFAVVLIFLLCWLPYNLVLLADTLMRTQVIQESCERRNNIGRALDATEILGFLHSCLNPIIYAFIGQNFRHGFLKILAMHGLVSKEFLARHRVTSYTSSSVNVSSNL
The data set is described as follows: Concentration required to inhibit [125I]-IL-8 binding towards C-X-C chemokine receptor type 1 of human expressed in CHO cells. The format is cell-based. The method in brief: as §2

The nature of data set [5]: Plasma clearance in rat. The format is ADME, organism-based. The gist of the method:
as §1

Data set [6] is described as follows: In vitro intrinsic clearance of urea in rat liver microsomes in presence of UDPGA. The class given is ADME, Microsome. The method in brief:
(§3)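 Rat or human liver microsomes at 0.5mg microsomal protein/mL, run with or without UDPGA. Final compound 0.5–1 µM. Substrate loss followed by LC/MS/MS over a 30-min incubation. CLint taken from the slope of substrate disappearance versus time.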
A general note: Liver microsomes are a subcellular fraction often used to study metabolism.

Data set [7] is described as follows: In vitro intrinsic clearance of urea in rat liver microsomes in absence of UDPGA. The class given is ADME, Microsome. The method in brief: as §3
The nature of data set [8]: In vitro intrinsic clearance of urea in human liver microsomes in presence of UDPGA. The format is ADME, Microsome. The gist of the method:
as §3

Data set [9] is described as follows: In vitro intrinsic clearance of urea in human liver microsomes in absence of UDPGA. The class given is ADME, Microsome. The method in brief: as §3

Take `CN(C)S(=O)(=O)c1c(Cl)ccc(NC(=O)Nc2ccccc2Br)c1O`: in data set [1], the bioavailability was determined as 100%. The IC50 in data set [2] amounted to 12 nM; in data set [4], 4320 nM. This molecule registered a pKa in [3] of 6.19. Further, in [5], the clearance was determined as 23.4 mL/min/kg.

In the case of `NC(=O)c1c(Cl)ccc(NC(=O)Nc2ccccc2Br)c1O`, the CL came to 5.3 ml min-1 g-1 liver in [6], 1.5 ml min-1 g-1 liver in data set [7], 1.5 ml min-1 g-1 liver in [8] and 0.74 ml min-1 g-1 liver in [9]. For the same molecule, the bioavailability in [1] is 3.6%. Also, the IC50 came out at 10 nM in [2] and 6040 nM in data set [4]. Moreover, in data set [3], the pKa is 7.11. In [5], this molecule gave a clearance of 105 mL/min/kg.

In data set [1], `O=C(Nc1ccc(Cl)cc1O)Nc1ccccc1Br` returned a bioavailability of 6.6%. This molecule returned an IC50 in data set [2] of 906 nM. In [3], this molecule registered a pKa of 8.24. This molecule also yielded a clearance in data set [5] of 323 mL/min/kg.

On to `Cl.NCc1c(Cl)ccc(NC(=O)Nc2ccccc2Br)c1O`, for which the bioavailability in data set [1] worked out at 67%. The values for the IC50 in [2] and in data set [4] were 114 nM and 30000 nM, respectively. For the same molecule, the pKa in data set [3] was 6.85. Also, the clearance in data set [5] amounted to 104 mL/min/kg.

With `O=C(Nc1ccccc1Br)Nc1ccc(Cl)c(Cl)c1O`, the bioavailability in data set [1] turned out to be 13%. Also, the results for the IC50 in [2] and in data set [4] were 63 nM and 13400 nM, respectively. Moreover, the pKa in data set [3] was 7.24. This molecule came in with a clearance in data set [5] of 73.6 mL/min/kg.

As for `NS(=O)(=O)c1c(Cl)ccc(NC(=O)Nc2ccccc2Br)c1O`, the CL in data set [6] is listed as 5.3 ml min-1 g-1 liver; in [7], 1.5 ml min-1 g-1 liver; in data set [8], 1.5 ml min-1 g-1 liver; in [9], 0.74 ml min-1 g-1 liver. The bioavailability in [1] came out at 86%. For the same molecule, the 50% inhibitory concentration (IC50) in data set [2] stood at 7 nM; in [4], 1370 nM. This molecule also returned a pKa in data set [3] of 6.12. In data set [5], this molecule came in with a clearance of 16.1 mL/min/kg.
